# In ChEMBL document CHEMBL4145530, “Design, synthesis and pharmacological evaluation of N-benzyl-piperidinyl-aryl-acylhydrazone derivatives as donepezil hybrids: Discovery of novel multi-target anti-alzheimer prototype drug candidates” (Eur J Med Chem, 2018):
# pIC50, pKi: −log10 of the molar value.
# Columns and labels:
# Mus musculus [1] = assay: Antinociceptive activity in formalin-induced Swiss mouse model of hyperalgesia assessed as time spent licking the injected paw in early phase at 100 mM/kg, po pretreated for 1 hr followed by formalin injection and measured up to 5 mins (reference value: 74 +/- 7.7 secs); type: functional
# Acetylcholinesterase [2] = target: T1, Acetylcholinesterase (Electrophorus electricus, UniProt O42275); assay: (§1) Inhibition of electric eel AChE using acetylthiocholine iodide as substrate preincubated for 10 mins followed by substrate addition by Ellman's method
# T1 sequence (O42275 whole entry): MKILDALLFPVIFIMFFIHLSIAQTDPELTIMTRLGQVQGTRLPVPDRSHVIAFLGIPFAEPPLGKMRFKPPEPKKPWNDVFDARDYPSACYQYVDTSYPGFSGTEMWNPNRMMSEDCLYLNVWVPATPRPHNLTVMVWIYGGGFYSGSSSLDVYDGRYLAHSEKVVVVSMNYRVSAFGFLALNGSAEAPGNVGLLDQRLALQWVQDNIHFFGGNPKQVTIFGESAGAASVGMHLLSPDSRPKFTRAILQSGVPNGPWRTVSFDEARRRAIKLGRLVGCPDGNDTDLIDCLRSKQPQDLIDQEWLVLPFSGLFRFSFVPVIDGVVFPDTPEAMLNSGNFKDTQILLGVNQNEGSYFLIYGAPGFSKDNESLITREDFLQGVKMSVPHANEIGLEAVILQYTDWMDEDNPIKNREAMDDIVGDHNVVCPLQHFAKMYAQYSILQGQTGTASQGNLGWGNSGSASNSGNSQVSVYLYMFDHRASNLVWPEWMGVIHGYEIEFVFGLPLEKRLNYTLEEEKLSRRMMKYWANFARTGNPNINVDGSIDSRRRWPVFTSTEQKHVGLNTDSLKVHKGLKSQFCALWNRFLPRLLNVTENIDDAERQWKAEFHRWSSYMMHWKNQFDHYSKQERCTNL
# Mus musculus [3] = assay: Antinociceptive activity in carrageenan-induced Swiss mouse model of mechanical hyperalgesia assessed as mechanical hyperalgesic index pretreated orally for 1 hr followed by carrageenan challenge by Von Frey filament assay; type: functional
# How it was run: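 Swiss mice were placed in wire-screen acrylic boxes 60 min before testing. Vehicle, compound or indomethacin was given orally 1 h before intraplantar carrageenan. Mechanical threshold was found by the von Frey up-and-down method, with at least 6 trials at 10 s intervals, raising filament mass until paw withdrawal. Results are given as threshold in grams; n=8.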
# Mus musculus [4] = assay: Anti-inflammatory activity in po dosed Swiss mouse assessed as reduction in carrageenan-induced paw edema pretreated for 1 hr followed by carrageenan injection and measured after 1 to 5 hrs by plethysmometric method; type: functional; details: read-out: ID50 (the source's name)
# How it was run: (§2)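 Male Swiss mice (22–28 g) were fasted overnight and dosed orally with vehicle (2% DMSO in sterile saline), compound or indomethacin 1 h before intraplantar carrageenan. Groups (n=10) were matched on basal paw volume. Right hind paw volume was read by plethysmometer at 1, 3 and 5 h and expressed as change from basal.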
# Mus musculus [5] = assay: Anti-inflammatory activity in Swiss mouse assessed as reduction in carrageenan-induced paw edema by measuring paw volume […] po pretreated for 1 hr followed by carrageenan injection and measured after 1 to 5 hrs by plethysmometric method (reference value: 67.73 +/- 4.2 uL); type: functional; how it was run: as §2
# Mus musculus [6] = assay: Antinociceptive activity in formalin-induced Swiss mouse model of hyperalgesia assessed as time spent licking the injected paw in last phase at […], po pretreated for 1 hr followed by formalin injection and measured at 20 to 30 mins (reference value: 135.8 +/- 10.7 secs); type: functional
# Mus musculus [7] = assay: Antinociceptive activity in formalin-induced Swiss mouse model of hyperalgesia assessed as time spent licking the injected paw in early phase at 39 mM/kg, po pretreated for 1 hr followed by formalin injection and measured up to 5 mins (reference value: 74 +/- 7.7 secs); type: functional
# Mus musculus [8] = assay: Antinociceptive activity in formalin-induced Swiss mouse model of hyperalgesia assessed as time spent licking the injected paw in last phase at 39 mM/kg, po pretreated for 1 hr followed by formalin injection and measured at 20 to 30 mins (reference value: 135.8 +/- 10.7 secs); type: functional
# [9] = Cytotoxicity against human HepG2 cells assessed as cell viability at 20 to 40 uM after 6 hrs by trypan blue exclusion assay relative to control; type: cell-based; details: read-out: Activity
# [10] = target: Acetylcholinesterase (Electrophorus electricus) (UniProt O42275); assay: as §1
# Acetylcholinesterase (Electrophorus electricus), sequence (O42275 24-633 limits assumed): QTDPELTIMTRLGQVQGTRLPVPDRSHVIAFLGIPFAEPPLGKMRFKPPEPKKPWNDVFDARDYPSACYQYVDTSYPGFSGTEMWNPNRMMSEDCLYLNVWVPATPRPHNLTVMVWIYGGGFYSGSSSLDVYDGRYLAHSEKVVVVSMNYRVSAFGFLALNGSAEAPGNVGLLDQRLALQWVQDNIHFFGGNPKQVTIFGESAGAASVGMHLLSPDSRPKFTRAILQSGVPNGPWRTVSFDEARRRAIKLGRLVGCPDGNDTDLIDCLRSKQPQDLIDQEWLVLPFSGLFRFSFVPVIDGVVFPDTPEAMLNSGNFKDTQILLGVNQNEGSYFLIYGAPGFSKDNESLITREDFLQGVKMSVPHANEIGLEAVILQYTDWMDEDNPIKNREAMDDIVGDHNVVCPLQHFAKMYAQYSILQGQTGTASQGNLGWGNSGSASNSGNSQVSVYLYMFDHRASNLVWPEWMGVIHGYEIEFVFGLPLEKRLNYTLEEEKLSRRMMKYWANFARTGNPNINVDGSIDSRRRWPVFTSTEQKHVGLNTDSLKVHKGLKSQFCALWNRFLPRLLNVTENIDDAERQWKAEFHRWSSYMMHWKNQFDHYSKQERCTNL
# [11] = target: Acetylcholinesterase (Electrophorus electricus) (UniProt O42275); assay: Inhibition of electric eel AChE at 100 uM using acetylthiocholine iodide as substrate preincubated for 10 mins followed by substrate addition by Ellman's method relative to control
# [12] = Selectivity ratio of IC50 for equine serum BuChE to IC50 for electric eel AChE
# How it was run: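 Ellman kinetic assay with Electrophorus electricus AChE (acetylthiocholine) and equine serum BuChE (butyrylthiocholine iodide), […]. Enzyme was preincubated 10 min with DTNB and compound in 0.1 M sodium phosphate, pH 7.4 (final DMSO <0.2%), before substrate was added. A412 was read every 12 s for 5 min at rt to give maximum velocity. IC50 is the geometric mean of 2–3 curves, each 6 concentrations in triplicate. Selectivity is IC50 BuChE/IC50 AChE.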
# Cholinesterase = Cholinesterase (Equus caballus, UniProt P81908); assay: (§3) Inhibition of […] preincubated for 10 mins followed by substrate addition by Ellman's method
# Cholinesterase, sequence (P81908 whole entry): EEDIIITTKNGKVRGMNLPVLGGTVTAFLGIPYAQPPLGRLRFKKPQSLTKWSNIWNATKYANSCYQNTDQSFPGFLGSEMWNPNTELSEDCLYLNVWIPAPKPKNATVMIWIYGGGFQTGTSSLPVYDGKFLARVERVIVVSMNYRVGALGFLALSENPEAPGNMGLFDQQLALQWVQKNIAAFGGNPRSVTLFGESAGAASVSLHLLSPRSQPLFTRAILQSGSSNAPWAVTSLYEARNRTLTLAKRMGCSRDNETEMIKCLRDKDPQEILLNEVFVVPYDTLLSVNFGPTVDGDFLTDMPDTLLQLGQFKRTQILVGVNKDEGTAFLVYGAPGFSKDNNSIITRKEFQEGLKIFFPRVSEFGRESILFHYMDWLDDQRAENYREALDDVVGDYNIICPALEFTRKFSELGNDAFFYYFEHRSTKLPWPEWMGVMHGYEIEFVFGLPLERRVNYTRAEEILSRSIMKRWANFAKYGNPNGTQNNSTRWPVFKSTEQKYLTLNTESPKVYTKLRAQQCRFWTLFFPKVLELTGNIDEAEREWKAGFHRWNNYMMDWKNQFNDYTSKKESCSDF
# [13] = target: Cholinesterase (Equus caballus) (UniProt P81908); assay: as §3
# Cholinesterase (Equus caballus), sequence (P81908 whole entry): as above
# Acetylcholinesterase [14] = target: T1, Acetylcholinesterase; assay: Non-competitive inhibition of electric eel AChE using acetylthiocholine iodide as substrate preincubated for 10 mins followed by substrate addition by Ellman's method
# How it was run: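 Substrate-competition kinetics with E. electricus AChE by Ellman's method: 10 min enzyme–DTNB–compound preincubation in 0.1 M phosphate, pH 7.4, then acetylthiocholine; A412 was read every 12 s for 5 min at rt. Three independent data sets, each in triplicate, were averaged and fitted to a simple noncompetitive model. That model was compared with mixed linear inhibition by AICc probability ratio.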
# Mus musculus [15] = assay: Inhibition of serum COX1 level in Swiss mouse model of carragenan-induced paw edema at 100 mM/kg, po pretreated for 1 hr followed by carrageenan treatment measured after 3 hrs by ELISA; type: functional
# How it was run: (§4)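 Swiss mice (n=8) received compound (100 mM/kg) or vehicle orally 1 h before intraplantar carrageenan; indomethacin was the positive control. Three hours later, blood was drawn from the heart under chloral hydrate anaesthesia and serum was collected. COX-1 and COX-2 protein was measured by sandwich ELISA read at 450 nm and expressed as percent COX level.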
# Mus musculus [16] = assay: Inhibition of serum COX2 level in Swiss mouse model of carragenan-induced paw edema at 100 mM/kg, po pretreated for 1 hr followed by carrageenan treatment measured after 3 hrs by ELISA; type: functional; how it was run: as §4
# [17] = target: T2, Prostaglandin G/H synthase 1 (Ovis aries) (UniProt P05979); assay: Inhibition of ovine COX1 at 10 uM using arachidonic acid as substrate preincubated for 120 mins followed by substrate addition measured for 5 secs by chemiluminescence assay relative to control
# T2 sequence (whole entry): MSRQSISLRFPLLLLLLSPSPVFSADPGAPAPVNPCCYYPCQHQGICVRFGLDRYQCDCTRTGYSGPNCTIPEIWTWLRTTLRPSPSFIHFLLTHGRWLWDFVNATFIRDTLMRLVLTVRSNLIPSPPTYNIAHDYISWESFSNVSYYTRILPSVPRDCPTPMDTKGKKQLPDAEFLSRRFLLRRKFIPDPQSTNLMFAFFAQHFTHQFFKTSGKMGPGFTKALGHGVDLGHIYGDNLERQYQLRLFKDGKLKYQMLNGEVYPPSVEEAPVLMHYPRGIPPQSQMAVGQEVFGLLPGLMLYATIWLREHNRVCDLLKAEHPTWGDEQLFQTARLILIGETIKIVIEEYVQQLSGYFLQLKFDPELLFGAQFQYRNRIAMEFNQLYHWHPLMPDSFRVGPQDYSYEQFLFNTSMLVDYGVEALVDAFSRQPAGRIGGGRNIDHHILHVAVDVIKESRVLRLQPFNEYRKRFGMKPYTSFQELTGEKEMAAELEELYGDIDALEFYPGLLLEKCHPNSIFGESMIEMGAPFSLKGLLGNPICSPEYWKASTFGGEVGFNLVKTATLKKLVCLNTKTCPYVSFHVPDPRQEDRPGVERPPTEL
# How it was run: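 COX-1 or COX-2 with heme was preincubated 120 min with compound (10 µM) in assay buffer. Arachidonic acid and a chemiluminescent substrate were then added at room temperature and peroxidative activity was read for 5 s; ibuprofen was the reference. Selectivity index was taken as the ratio of maximum COX-2 inhibition to COX-1 inhibition. Two independent experiments.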
smiles,measurement,setting,value
O=C(N/N=C/c1ccc(N2CCOCC2)cc1)c1ccc(CN2CCCC(O)C2)cc1 (stereo not drawn),Time,Mus musculus [1],62.75 s
same,pIC50,Acetylcholinesterase [2],≤ 4.00
same,Activity_index,Mus musculus [3],83.96
same,ED50,Mus musculus [4],2.67 µmol/kg
same,Activity,Mus musculus [5],21.43 µL
same,Time,Mus musculus [6],69.67 s
CN1CC[C@]23c4c5ccc(O)c4O[C@H]2[C@@H](O)C=C[C@H]3[C@H]1C5 [MORPHINE],Time,Mus musculus [7],7.5 s
same,Time,Mus musculus [8],3.375 s
COc1cc2c(cc1OC)C(=O)C(CC1CCN(Cc3ccccc3)CC1)C2 (stereo not drawn) [DONEPEZIL],"viability at 6 h, 40 µM",[9],> 90%
O=C(N/N=C/c1ccc(N2CCCC2)cc1)c1ccc(CN2CCCC(O)C2)cc1 (stereo not drawn),inhibition,[10],Dose-dependent effect
same,pIC50,Acetylcholinesterase [2],4.83
same,Activity_index,Mus musculus [3],206.4
same,inhibition,[11],> 60%
CSc1ccc(/C=N/NC(=O)c2ccc(CN3CCCC(O)C3)cc2)cc1 (stereo not drawn),inhibition,[10],Dose-dependent effect
same,pIC50,Acetylcholinesterase [2],4.98
same,Activity_index,Mus musculus [3],260.3
same,Ratio IC50,[12],5.7
same,inhibition,[11],> 60%
same,pIC50,Cholinesterase,4.23
same,inhibition,[13],Dose-dependent effect
same,pKi,Acetylcholinesterase [14],5.07
O=C(N/N=C/c1ccc(Br)cc1)c1ccc(CN2CCCC(O)C2)cc1 (stereo not drawn),inhibition,[10],Dose-dependent effect
same,pIC50,Acetylcholinesterase [2],4.92
same,Activity_index,Mus musculus [3],235.8
same,inhibition,[11],> 60%
CC(=O)Oc1ccc(/C=N/NC(=O)c2ccc(CN3CCCC(OC(C)=O)C3)cc2)cc1 (stereo not drawn),pIC50,Acetylcholinesterase [2],≤ 4.00
same,Activity_index,Mus musculus [3],353.1
COc1cccc2c1C(=O)c1c(O)c3c(c(O)c1C2=O)C[C@@](O)(C(=O)CO)C[C@@H]3O[C@H]1C[C@H](N)[C@H](O)[C@H](C)O1 [DOXORUBICIN],"viability at 6 h, 40 µM",[9],> 90%
COc1ccc2c(c1)c(CC(=O)O)c(C)n2C(=O)c1ccc(Cl)cc1 [INDOMETHACIN],Time,Mus musculus [1],65.43 s
same,Activity_index,Mus musculus [3],158.1
same,ED50,Mus musculus [4],2.12 µmol/kg
same,inhibition (INH),Mus musculus [15],52%
same,inhibition (INH),Mus musculus [16],40%
same,Activity,Mus musculus [5],14.29 µL
same,Time,Mus musculus [6],22.75 s
CC(C)Cc1ccc(C(C)C(=O)O)cc1 (stereo not drawn),inhibition,[17],88%
O=C(N/N=C/c1ccc([N+](=O)[O-])cc1)c1ccc(CN2CCCC(O)C2)cc1 (stereo not drawn),inhibition,[10],Dose-dependent effect
same,pIC50,Acetylcholinesterase [2],5.57
same,Activity_index,Mus musculus [3],320.1
same,Ratio IC50,[12],12.5
same,inhibition,[11],> 60%
same,pIC50,Cholinesterase,4.47
same,inhibition,[13],Dose-dependent effect
same,pKi,Acetylcholinesterase [14],5.61
O=C(N/N=C/c1ccc(N2CCCCC2)cc1)c1ccc(CN2CCCC(O)C2)cc1 (stereo not drawn),Time,Mus musculus [1],19.63 s
same,inhibition,[10],Dose-dependent effect
same,pIC50,Acetylcholinesterase [2],4.96
same,Activity_index,Mus musculus [3],64.56
same,Ratio IC50,[12],5.3
same,inhibition,[11],> 60%
same,pIC50,Cholinesterase,4.24
same,inhibition,[13],Dose-dependent effect
same,pKi,Acetylcholinesterase [14],5.01
same,Time,Mus musculus [6],110 s
Nc1ccc(/C=N/NC(=O)c2ccc(CN3CCCC(O)C3)cc2)cc1 (stereo not drawn),inhibition,[10],Dose-dependent effect
same,pIC50,Acetylcholinesterase [2],4.67
same,Activity_index,Mus musculus [3],244.4
same,inhibition,[11],> 60%
CC(=O)OC1CCCN(Cc2ccc(C(=O)N/N=C/c3ccc(Br)cc3)cc2)C1 (stereo not drawn),pIC50,Acetylcholinesterase [2],≤ 4.00
same,Activity_index,Mus musculus [3],206.9
O=C(N/N=C/c1ccc(-n2ccnc2)cc1)c1ccc(CN2CCCC(O)C2)cc1 (stereo not drawn),inhibition,[10],Dose-dependent effect
same,pIC50,Acetylcholinesterase [2],4.66
same,Ratio IC50,[12],1.8
same,inhibition,[11],> 60%
same,pIC50,Cholinesterase,4.40
same,inhibition,[13],Dose-dependent effect
same,pKi,Acetylcholinesterase [14],4.68
O=C(N/N=C/c1ccccc1)c1ccc(CN2CCCC(O)C2)cc1 (stereo not drawn),inhibition,[10],Dose-dependent effect
same,pIC50,Acetylcholinesterase [2],4.52
same,inhibition,[11],> 60%
CC(=O)OC1CCCN(Cc2ccc(C(=O)N/N=C/c3ccc(N)cc3)cc2)C1 (stereo not drawn),Time,Mus musculus [1],47.75 s
same,pIC50,Acetylcholinesterase [2],≤ 4.00
same,Activity_index,Mus musculus [3],146.1
same,ED50,Mus musculus [4],4.2 µmol/kg
same,Activity,Mus musculus [5],11.43 µL
same,Time,Mus musculus [6],69.75 s
COc1ccc(/C=N/NC(=O)c2ccc(CN3CCCC(O)C3)cc2)cc1 (stereo not drawn),Time,Mus musculus [1],13.29 s
same,inhibition,[10],Dose-dependent effect
same,pIC50,Acetylcholinesterase [2],4.88
same,Activity_index,Mus musculus [3],161.1
same,ED50,Mus musculus [4],68.3 µmol/kg
same,Ratio IC50,[12],7
same,inhibition,[11],> 60%
same,pIC50,Cholinesterase,4.04
same,inhibition,[13],Dose-dependent effect
same,pKi,Acetylcholinesterase [14],4.94
same,Activity,Mus musculus [5],25.71 µL
same,Time,Mus musculus [6],15.86 s
